In the array DNA melting data of Ke et al. (doi:10.1101/2024.01.08.574731) one finds folding enthalpy and Tm data, which are given here for 36 sequences.

Data set [1] can be described thus: folding enthalpy; higher = less favourable; fluorescence melt of hairpins on a sequencing array, two-state fit. As to conditions: sodium 0.088 M. Put shortly:
(§1)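 Folding enthalpy and melting temperature were estimated with bootstrapped two-state fits and combined across four replicates by inverse-variance weighting, with fitted temperatures raised by 9.35 °C to match UV melts. The data were Cy3 fluorescence of library hairpins, with annealed Cy3 and quencher oligos, on a sequenced MiSeq flow cell in 50 mM Na-HEPES pH 8.0, 25 mM NaCl, imaged in 2.5 °C steps up to 60 °C and normalised to pre-quench Cy3 and control constructs.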

A short description of data set [2]: melting temperature; fluorescence melt of hairpins on a sequencing array, two-state fit, raised by 9.35 °C to match UV melts. As to conditions: sodium 0.088 M. The method in brief:
as §1

Take GATTTCCGAAAGGACATC (((.(((....))).))): the folding enthalpy in data set [1] is -27.1 kcal/mol. In data set [2], the Tm worked out at 38 °C.
In the case of GATTTCGGAAACGAAACC (.(((((....))))).), the folding enthalpy in data set [1] was -19.6 kcal/mol. Besides, the Tm in data set [2] stood at 35.8 °C.
The corresponding values for GATTTGAAAAAATC (((((....))))) are -13.9 kcal/mol and 34 °C.
GATTTGCGAAAGCAATC (((.(((....)))))): in data set [1], the folding enthalpy is -12.6 kcal/mol. Moreover, the Tm in data set [2] is 40.3 °C.
As for GATTTTGGAAACAAAACC (.(((((....))))).), the folding enthalpy in data set [1] was -24.9 kcal/mol. Moreover, the Tm in data set [2] was 29.6 °C.
Consider GATTTTGGAAACAAAATC (((((((....))))))), for which, in data set [1], the folding enthalpy was -46.4 kcal/mol. Also, in data set [2], the Tm was 51.7 °C.
Take GCAAAACCGAAAGGTTGC (((..(((....)))))): the folding enthalpy in data set [1] was -17.7 kcal/mol. In addition, the Tm in data set [2] was 50 °C.
The corresponding values for GCAAACCGAAAGGTCTGC (((.(((....))).))) are -29.8 kcal/mol and 49.8 °C.
GCAAAGCGAAAGCACTGC (((..((....))..))): the folding enthalpy in data set [1] is -13.7 kcal/mol. Besides, in data set [2], the Tm came to 37.7 °C.
Turning to GCAAAGCGAAAGCATGGC ((.(.((....)).).)), the folding enthalpy in data set [1] was -10.3 kcal/mol. Moreover, in data set [2], the Tm stood at 38.3 °C.
For the sequence GCAAAGCGAAAGCATTGC ((((.((....)).)))), in data set [1], the folding enthalpy is -21.1 kcal/mol. Besides, the Tm in data set [2] was determined as 58.9 °C.
As to GCAAAGCGAAAGCCGTGC (((..((....))..))), the folding enthalpy in data set [1] was -11.4 kcal/mol. Also, in data set [2], the Tm worked out at 39.9 °C.
In the case of GCAAAGCGAAAGCCTGGC ((.(.((....)).).)), in data set [1], the folding enthalpy is -8.7 kcal/mol. Also, the Tm in data set [2] is 35 °C.
The corresponding values for GCAAAGCGAAAGCGGTGC (((..((....))..))) are -19.8 kcal/mol and 61.7 °C.
GCAAAGCGAAAGCGTCGC ((.(.((....)).).)): the folding enthalpy in data set [1] was -23.7 kcal/mol. For the same sequence, the Tm in data set [2] worked out at 60.2 °C.
On to GCAAAGCGAAAGCTCAGC ((..(((....)))..)), for which the folding enthalpy in data set [1] was -10.8 kcal/mol. Besides, the Tm in data set [2] was found to be 33.6 °C.
Regarding GCAAAGCGAAAGCTCGGC ((..(((....)))..)), the folding enthalpy in data set [1] is -16.6 kcal/mol. The Tm in data set [2] was 36.5 °C.
Consider GCAAAGCGAAAGCTGCGC ((..(((....)))..)), for which, in data set [1], the folding enthalpy is -28.5 kcal/mol. In data set [2], the Tm stood at 64.3 °C.
Turning to GCAAAGCGAAAGCTTAGC ((.((((....)))).)), the folding enthalpy in data set [1] is -19 kcal/mol. Further, the Tm in data set [2] was 57.2 °C.
As to GCAAATACGAAAGTATGC (((..(((....)))))), the folding enthalpy in data set [1] is -21.6 kcal/mol. In data set [2], the Tm amounted to 38.7 °C.
With GCAAATGAAAATTTGC ((((((....)))))), the folding enthalpy in data set [1] was -45.3 kcal/mol. The Tm in data set [2] worked out at 52.3 °C.
With GCAAATGGAAACATTTGC (((((((....))))))), the folding enthalpy in data set [1] was -40.9 kcal/mol. The Tm in data set [2] was found to be 61.8 °C.
In the case of GCAACACGAAAGTGATGC (((.(((....))).))), in data set [1], the folding enthalpy is -38.9 kcal/mol. Besides, the Tm in data set [2] amounted to 59 °C.
As for GCAACACGAAAGTGGTGC (((.(((....))).))), the folding enthalpy in data set [1] was -32.2 kcal/mol. Besides, the Tm in data set [2] is 68.6 °C.
As for GCAACAGGAAACTGTTAC (.(((((....))))).), the folding enthalpy in data set [1] is -16.7 kcal/mol. The Tm in data set [2] was 34 °C.
Turning to GCAACCCCGAAAGGGTGC (((..(((....)))))), the folding enthalpy in data set [1] was -19.2 kcal/mol. Besides, the Tm in data set [2] was determined as 55.8 °C.
The corresponding values for GCAACCGAAAGGTAATGC ((((((....)))..))) are -20.1 kcal/mol and 38.6 °C.
The corresponding values for GCAACCGAAAGGTGTGC ((((((....))).))) are -23.2 kcal/mol and 52.4 °C.
Regarding GCAACCGAAAGGTGTTGC ((((((....)))..))), the folding enthalpy in data set [1] was -19 kcal/mol. The Tm in data set [2] worked out at 50 °C.
GCAACCGGAAACGGTCGC ((.((((....)))).)): the folding enthalpy in data set [1] is -29.8 kcal/mol. The Tm in data set [2] was 52.8 °C.
Take GCAACCTCGAAAGAGTGC (((..(((....)))))): the folding enthalpy in data set [1] was -21.7 kcal/mol. Besides, in data set [2], the Tm came out at 36.9 °C.
Consider GCAACGCGAAAGCATCGC ((.(.((....)).).)), for which the folding enthalpy in data set [1] is -13.5 kcal/mol. Moreover, the Tm in data set [2] stood at 39.2 °C.
As for GCAACGCGAAAGCATGGC ((.(.((....)).).)), in data set [1], the folding enthalpy was -13.1 kcal/mol. Besides, the Tm in data set [2] was 33.8 °C.
The corresponding values for GCAACGCGAAAGCCGTGC (((..((....))..))) are -14.8 kcal/mol and 49 °C.
For the sequence GCAACGCGAAAGCCTGGC ((.(.((....)).).)), the folding enthalpy in data set [1] was -6.76 kcal/mol. Further, the Tm in data set [2] was found to be 30.8 °C.
As to GCAACGCGAAAGCGTGC (((.(((....)))))), the folding enthalpy in data set [1] was -14.2 kcal/mol. The Tm in data set [2] is 69.1 °C.
